Activity calls are given as the source filed them. The calls are words filed in the database; no cut-off is given here.
Experiments:
[1] = system: P388; conditions: Mus musculus
[2] = species: Mus musculus; test: Dose of compound which caused an average weight loss >3g in a set of mice or the death of one or more of the mice in the set in the P388 NCI screen.; format: functional
Method in brief: (§1)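 P388 leukemia-bearing mice, 20–22 g; one im injection daily for 9 days, compound in hydroxypropylcellulose suspension or aqueous solution. Toxic dose = lowest dose level at which ≥1 mouse died on or by day 5, or group mean weight loss >3 g; converted to μmol/kg.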

[3] = system: P388; test: The compound was tested for its potency against lymphocytic leukemia P388 screen in mice.; format: functional, Mus musculus
[4] = system: Mus musculus; test: Toxicity found after a single im injection. The total number of deaths were counted after 7 days and LD50 was determined by probit analysis; 2.4-5.1; format: functional
Method in brief: (§2)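 NIH general purpose mice (ca. 20 g), ten per dose level, usually ≥5 dose levels; single im injection in Emulphor EL-620 mixture, vehicle-only group of ten as control. Survivors counted at day 7; LD50 with 95% confidence interval by probit analysis, converted to μmol/kg.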

[5] = system: Mus musculus; test: (§3) Toxicity found after a single im injection. The total number of deaths were counted after 7 days and LD50 was determined by probit analysis.; format: functional
Method in brief: as §2

[6] = as §3; format: organism-based; conditions: mouse, in vivo, read-out: Toxicity
Method in brief: as §2

[7] = species: Mus musculus; test: Dose of compound which caused an average weight loss >3g in a set of mice or the death of one or more of the mice in the set in the P388 NCI screen; format: functional
Method in brief: as §1

[8] = system: Mus musculus; test: Toxicity found after a single im injection. The total number of deaths were counted after 7 days and LD50 was determined by probit analysis; 6.4-11.8; format: functional
Method in brief: as §2

[9] = system: Mus musculus; test: Toxicity found after a single im injection. The total number of deaths were counted after 7 days and LD50 was determined by probit analysis; 101.5-317.8; format: functional
Method in brief: as §2

[10] = system: P388; test: The compound was tested for its potency against lymphocytic leukemia P388 screen in mice; Inactive.; format: functional, cell-based; conditions: Mus musculus
[11] = system: Mus musculus; test: Toxicity found after a single im injection. The total number of deaths were counted after 7 days and LD50 was determined by probit analysis; 28.6-63.9; format: functional
Method in brief: as §2

[12] = system: Mus musculus; test: Toxicity found after a single im injection. The total number of deaths were counted after 7 days and LD50 was determined by probit analysis; 0.9-1.3; format: functional
Method in brief: as §2

[13] = system: Mus musculus; test: Toxicity found after a single im injection. The total number of deaths were counted after 7 days and LD50 was determined by probit analysis; 2.5-4.0; format: functional
Method in brief: as §2

[14] = system: Mus musculus; test: Toxicity found after a single im injection. The total number of deaths were counted after 7 days and LD50 was determined by probit analysis; 82.9-163.4; format: functional
Method in brief: as §2

Compound: COc1cc2c(c(O)c1OC)-c1ccc(SC)c(=O)cc1[C@@H](NC(C)=O)CC2
- Potency [1]: inactive

Compound: CN[C@H]1CCc2cc(OC)c(OC)c(OC)c2-c2ccc(OC)c(=O)cc21 [DEMECOLCINE]
- Toxicity [2]: 21.6 µM/kg
- Potency [3]: 10.8 µM/kg

Compound: CN[C@H]1CCc2cc(OC)c(OC)c(OC)c2-c2ccc(=O)c(O)cc21
- Potency [1]: inactive

Compound: COc1cc2c(c(OC)c1OC)-c1ccc(OC)c(=O)cc1[C@@H](N(C)C(C)=O)CC2
- Toxicity [4]: 3.6 µM/kg
- Toxicity [2]: 3 µM/kg
- Potency [3]: 0.4 µM/kg

Compound: COc1cc2c(c(OC(C)=O)c1OC)-c1ccc(OC)c(=O)cc1[C@@H](NC(C)=O)CC2
- Toxicity [2]: 46.8 µM/kg
- Toxicity [5]: 205.9 µM/kg
- Potency [1]: inactive

Compound: COc1cc2c(c(OC)c1OC)-c1ccc(OC)c(=O)cc1[C@@H](N(C)C)CC2
- LD50 at 168 h [6]: 520 µmol/kg
- Potency [3]: 68 µM/kg
- Toxicity [7]: 51.9 µM/kg

Compound: COc1cc2c(c(OC)c1OC)-c1ccc(OC)c(=O)cc1[C@@H](N(C)C(=O)C(F)(F)F)CC2
- Toxicity [2]: 5.4 µM/kg
- Potency [3]: 1.5 µM/kg
- Toxicity [8]: 8.8 µM/kg

Compound: COc1c(O[C@H]2O[C@H](CO)[C@@H](O)[C@H](O)[C@H]2O)cc2c(c1OC)-c1ccc(OC)c(=O)cc1C(NC(C)=O)CC2 (some centres not stated)
- Potency [1]: inactive

Compound: COc1cc2c(c(OC)c1OC)-c1ccc(=O)c(OC)cc1[C@@H](NC(=O)C(F)(F)F)CC2
- Potency [1]: inactive

Compound: COc1cc2c(c(OC)c1OC)-c1ccc(OC)c(=O)cc1[C@@H](N(C)C=O)CC2
- Toxicity [2]: 6.3 µM/kg
- Potency [3]: 1.7 µM/kg
- Toxicity [9]: 179.7 µM/kg

Compound: COc1cc2c(c(OC)c1OC)-c1ccc(=O)c(OC)cc1[C@@H](N(C)C=O)CC2
- Potency [1]: inactive

Compound: COc1cc2c(c(OC)c1OC)-c1ccc(=O)c(OC)cc1[C@@H](N(C)C)CC2
- Potency [10]: inactive

Compound: COc1cc2c(c(OC)c1OC)-c1ccc(OC)c(=O)cc1[C@@H](N(C)Cc1ccccc1O)CC2 [SPECIOSINE]
- LD50 at 168 h [6]: 296 µmol/kg
- Potency [3]: 22 µM/kg
- Toxicity [7]: 83.9 µM/kg

Compound: COc1cc2c(c(OC)c1OC)-c1ccc(OC)c(=O)cc1C(=O)CC2
- Toxicity [2]: 28.1 µM/kg
- Potency [3]: 9.6 µM/kg

Compound: COc1cc2c(c(OC)c1O)-c1ccc(OC)c(=O)cc1[C@@H](NC(C)=O)CC2 [2-DESMETHYLCOLCHICIN]
- Toxicity [2]: 51.9 µM/kg
- Potency [3]: 13.8 µM/kg
- Toxicity [11]: 42.9 µM/kg

Compound: COc1cc2c(c(OC)c1OC)-c1ccc(OC)c(=O)cc1CC=C2
- LD50 at 168 h [6]: ~300 µmol/kg
- Potency [3]: 15.9 µM/kg
- Toxicity [7]: 29.4 µM/kg

Compound: COc1cc2c(c(OC)c1OC)-c1ccc(=O)c(OC)cc1CC=C2
- Potency [10]: inactive

Compound: COc1cc2c(c(OC)c1OC)-c1ccc(=O)c(OC)cc1[C@@H](N(C)C(C)=O)CC2
- Potency [1]: inactive

Compound: COc1cc2c(c(OC)c1OC)-c1ccc(OC)c(=O)cc1[C@@H](NC(=O)C(F)(F)F)CC2
- Toxicity [2]: 0.9 µM/kg
- Potency [3]: 0.4 µM/kg
- Toxicity [12]: 1.1 µM/kg

Compound: COc1cc2c(c(O)c1OC)-c1ccc(OC)c(=O)cc1[C@@H](NC(C)=O)CC2
- Toxicity [2]: 103.9 µM/kg
- Toxicity [5]: >520 µM/kg
- Potency [3]: 86 µM/kg

Compound: COc1cc2c(c(OC)c1OC)-c1ccc(OC)c(=O)cc1[C@@H](NC(C)=O)CC2 [COLCHICINE]
- Toxicity [2]: 2.5 µM/kg
- Toxicity [13]: 3 µM/kg
- Potency [3]: 0.4 µM/kg

Compound: COC1=CC=C2C(=C(NC(C)=O)CCc3cc(OC)c(OC)c(OC)c32)CC1=O
- Potency [1]: inactive

Compound: COc1cc2c(c(OC)c1OC)-c1ccc(OC)c(=O)cc1[C@H](NC(C)=O)CC2
- Toxicity [14]: 122.6 µM/kg

— ChEMBL document CHEMBL1121793, “Biological effects of modified colchicines. Improved preparation of 2-demethylcolchicine, 3-demethylcolchicine, and (+)-colchicine and reassignment of the position of the double bond in dehydro-7-deacetamidocolchicines” (J Med Chem, 1981)
